Compounds with a hit are over-represented: about 1.8% of the library has one in this group of screens.
CHRM4 agonist: agonists of human muscarinic M4 receptor (CHRM4); P08173; CHO-K1 hM4/Gqi5, Fluo-8 calcium fluorescence; vehicle 0%, full acetylcholine response 100%; activation, % at 3 µM; 0.14% of 360,000 active; AID 624127;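 active means activation above the run mean over all test wells plus 3 SD, cut at about 32% in these data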;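 further: peak over basal fluorescence ratio per well then scaled between controls; 0% = DMSO wells and 100% = acetylcholine at EC100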
Target sequence (P08173 whole entry, looked up): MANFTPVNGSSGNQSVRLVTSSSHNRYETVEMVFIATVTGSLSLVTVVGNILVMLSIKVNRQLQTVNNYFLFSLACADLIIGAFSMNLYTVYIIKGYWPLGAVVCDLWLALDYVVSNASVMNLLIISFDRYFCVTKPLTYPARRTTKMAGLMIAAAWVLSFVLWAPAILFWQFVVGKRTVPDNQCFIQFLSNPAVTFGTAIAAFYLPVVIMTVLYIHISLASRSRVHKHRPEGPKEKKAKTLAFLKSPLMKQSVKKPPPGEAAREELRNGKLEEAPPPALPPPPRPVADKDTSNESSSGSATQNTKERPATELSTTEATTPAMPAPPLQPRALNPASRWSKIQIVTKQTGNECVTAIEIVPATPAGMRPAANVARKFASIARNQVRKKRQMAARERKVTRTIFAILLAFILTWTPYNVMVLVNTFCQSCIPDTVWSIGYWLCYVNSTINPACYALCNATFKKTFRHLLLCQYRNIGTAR
M5 PAM: positive allosteric modulators of human muscarinic M5 receptor; CHO-K1 hM5, Fluo-8 calcium, ACh EC20 PAM; 0% = ACh EC20, 100% = ACh EC100; activation, % at 3 µM; 0.3% of 360,000 active; AID 624038;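 active means activation above the run cutoff, the mean activation of all test compounds plus 3 SD, cut at about 18% in these data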
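Measured by: Fluo-8 calcium fluorescence; material: human M5 receptor in CHO-K1 cells; schedule: Post-acetylcholine fluorescence recording 140 s; benchmarks: low control EC20 acetylcholine (0%), high control EC100 acetylcholine (100%); read-out: Max/basal fluorescence ratio as % of EC20–EC100 ACh window; compound: single dose, 3 µM nominal final test concentration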
M5 ag: agonists of human muscarinic M5 receptor (CHRM5); activation, % at 3 µM; CHO-K1 hM5 cells, Fluo-8 calcium fluorescence; 0% DMSO wells, 100% maximal acetylcholine response; 0.19% of 360,000 active; P08912; AID 624037;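 active means activation above the run's mean over test compounds plus 3 SD, cut at about 23% in these data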;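 further: signal is peak over basal fluorescence ratio across the kinetic read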
M4 PAM: potentiates acetylcholine response at human M4 receptor; activation, % at 3 µM; P08173; CHO-K1 hM4/Gqi5, Fluo-8 calcium fluorescence, ACh EC20; 0% = ACh EC20, 100% = maximal ACh; 0.4% of 360,000 active;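 active means activation above its plate's cutoff, the mean activation of sample wells plus 3 SD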
CHRM5 antagonist: blocks acetylcholine activation of human M5 receptor | P08912 | CHO-hM5 cells, Fluo-8 calcium fluorescence, ACh EC80 | inhibition, % at 3 µM | 0.59% of 360,000 active | AID 624040;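 active means inhibition above a per-plate cutoff, the mean of that plate's test compounds plus 3 SD, cut at about 27% in these data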;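 further: 0% = acetylcholine EC80 with DMSO and 100% = DMSO without agonist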
M4 antag: CHRM4 antagonism in calcium assay; P08173; CHO-hM4 cells, ACh EC80, Fluo-8 calcium fluorescence; inhibition, % at 3 µM; 0.73% of 360,000 active;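 active means inhibition above its plate's cutoff, the mean inhibition of sample wells plus 3 SD, cut at about 27% in these data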;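 further: 0% = acetylcholine EC80 with DMSO and 100% = DMSO without agonist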
An asterisk follows results filed as active.

SMILES	CHRM4 agonist	M5 PAM	M5 ag	M4 PAM	CHRM5 antagonist	M4 antag
CC(Sc1ccsc1[N+](=O)[O-])C(=O)NCc1ccco1 (stereo unspecified)	1	12	1	23*	1	5
C=CCn1c(C)cc(C(=O)CSc2nc3ccccc3c(=O)[nH]2)c1C	21	-29	3	-12	22	6
CCCC1CCc2[nH]nc(C(=O)NN)c2C1 (stereo unspecified)	1	-2	2	3	-6	11
CCCC[n+]1ccn(-c2nc3c([N+](=O)[O-])cccc3n2C)c1	0	0	-5	0	11	6
CCCCNC(=O)N(C)c1nncnc1C(=O)NC	1	26*	0	12	-1	9
CC(C)N(CC#CC(O)(c1ccccc1)c1ccccc1)C(C)C	1	-32	-21	-59	96*	98*
CC(OC(=O)CNC(=O)c1cccs1)C(=O)Nc1ccc(S(N)(=O)=O)cc1 (stereo unspecified)	1	2	0	2	7	3
CCCCN(C(=O)CSCc1c(C)noc1C)c1c(N)n(CCCC)c(=O)[nH]c1=O	1	2	2	5	0	-8
CCOC(=O)/C(=C/c1ccc(OC(=O)c2ccccc2)cc1)C(C)=O	1	6	-1	21*	-5	-1
CN(C)c1nn(C(=O)Nc2cccc(C(F)(F)F)c2)cc1-c1ccccc1	17	-15	5	-16	36*	27*
CCCNC(=O)C12CCC(C)(c3nc4cc(C)c(C)cc4nc31)C2(C)C (stereo unspecified)	-1	25*	13	23*	-3	-26
CC1CCCCN1CC(=O)Nc1ccc(Oc2ccccc2)cc1 (stereo unspecified)	2	-14	-13	-15	-3	57*
O=C(Cc1ccccc1)NN=Cc1ccccc1	1	-1	0	9	4	-7
C(C#CCCCCCCCCC[n+]1ccccc1)#CCCCCCCCCC[n+]1ccccc1	0	-38	-12	-10	99*	92*
CC(=O)c1cccc(NC(=S)NC(=O)c2ccc(C)cc2)c1	1	8	-3	26*	4	-2
c1ccc(-c2nn3nnnc3c3ccccc23)cc1	0	-2	0	-3	2	5
CCCCOc1ccc(N2C(=O)C(C)CNC2=S)cc1 (stereo unspecified)	1	12	0	5	-9	-4
C[C@H]1CN([C@@H](C)CO)C(=O)Cc2cc(NS(=O)(=O)c3cccs3)ccc2O[C@H]1CN(C)S(=O)(=O)c1cn(C)cn1	3	-3	-5	-14	1	32*
CC(C)NC(=O)C1(C)CCN1Cc1ccc(C(F)(F)F)cc1 (stereo unspecified)	0	0	-1	6	2	-8
CCn1c(SCC(=O)NNC(=O)c2ccc(C)cc2)nnc1C(C)C	1	0	-4	15*	3	-15
COc1ccc(CN(C)C(=O)[C@H]2O[C@@H](n3cnc4c(N)ncnc43)[C@H](O)[C@@H]2O)cc1OC	1	-3	1	3	-1	-12
Cn1nc(C(=O)NCc2cccnc2)c2ccccc2c1=O	1	20*	0	7	12	-9
CCN1CCN(CC(=O)Nc2ccc(C(C)=O)cc2)CC1	0	1	-3	5	-1	-6
CCn1cnc2c1c(=O)[nH]c(=O)n2Cc1ccccc1	1	3	-2	3	-1	-13
O=C1OC[C@H](Cc2ccc3c(c2)OCO3)/C1=C\c1ccc2c(c1)OCO2	13	-19	3	-5	22	-3
SMILES	CHRM4 agonist	M5 PAM	M5 ag	M4 PAM	CHRM5 antagonist	M4 antag
COc1cc(C(=O)NCCC(=O)NC(C)CCc2ccccc2)cc(OC)c1OC (stereo unspecified)	1	-3	-5	1	16	0
CC(C)NC(=O)CCCc1ccccc1	2	7	4	29*	-4	-1
O=C(c1cccc(Cl)c1)C1CCCN(Cc2ccc(N3CCNC3=O)cc2)C1 (stereo unspecified)	1	-16	-16	-24	8	29*
CCN(CC)C(=O)c1oc2ccc(S(=O)(=O)N3CCCCCC3)cc2c1C	11	-11	3	-6	9	5
O=[N+]([O-])/C=C\c1ccc(N2CCCC2)c(F)c1	41*	-27	64*	-23	78*	34*
CCc1cc2c3c(c1)C(C)CC(C)(C)N3C(=O)C2=O (stereo unspecified)	-2	0	26*	-1	-9	8
CS(=O)(=O)N(CC(=O)N1CCCC1)c1cccc(Cl)c1	0	28*	-7	4	3	2
Cc1ccc2c(C)c(C(=O)Nc3ccc(S(N)(=O)=O)cc3)oc2c1C	1	27*	2	4	0	0
CC(Sc1nc(N)cc(=O)[nH]1)C(=O)N1CCOCC1 (stereo unspecified)	1	0	-2	6	2	-10
Cc1sc2ncnc(N3CCC(C(=O)Nc4cc(Cl)ccc4Cl)CC3)c2c1C	36*	-8	1	56*	5	34*
CCN(CC)c1ncnc2c1ncn2[C@H]1CN(Cc2ccc(F)cc2)C[C@@H](CO)O1	2	3	1	-3	-5	0
CCn1c(SCC(=O)N(Cc2ccccc2)C2CCS(=O)(=O)C2)nc2ccccc2c1=O (stereo unspecified)	-1	1	0	31*	-2	-6
O=C1NC(c2ccccc2)CCO1 (stereo unspecified)	1	9	-2	30*	-4	-5
CCOCCc1nnc(NC(=O)Cc2c(F)cccc2Cl)s1	-1	5	-2	19*	2	-13
Fc1ccc(COc2ccc(Cl)cc2/C=N/Nc2nc(N3CCCC3)nc(N3CCCC3)n2)cc1	34*	-9	2	-15	17	-1
Cc1ccc(CNC(=O)C2CCN(C(=O)Nc3ccccc3)CC2)cc1	2	6	-1	-4	-1	9
O=C(Nc1cccc(-c2cnc3ccccc3n2)c1)c1ccccc1	1	-4	1	4	-2	-6
CC1=NOC(=O)/C1=C\c1ccc(-c2cc(Cl)ccc2Cl)o1	1	5	-2	3	12	7
O=C1NC[C@@H](Cc2cccc3ccccc23)N(CC2CCCCC2)C1=O	1	22*	2	7	-17	-1
Cc1ccc(C)c(N2CCN(S(=O)(=O)c3ccc4c(c3)NC(=O)CC(=O)N4)CC2)c1	1	-19	-3	-17	4	88*
O=C(C1CC1)N1c2ccccc2Sc2ccccc21	-2	-14	-23	-12	9	6

Screening data: PubChem, The Scripps Research Institute Molecular Screening Center
